Experimental findings from ChEMBL document CHEMBL1123797, “Antianaphylactic benzophenones and related compounds” (1987) are described below.

For assay [1], the species on record is Cavia porcellus. Briefly: Inhibition of slow reacting substance of anaphylaxis (SRS-A) release from sensitized guinea pig chopped lung upon antigen challenge at 10 ug/mL. The class given is functional. An outline of the steps: (§1)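 Guinea pigs sensitized to ovalbumin; lungs taken 3 weeks later, perfused with Tyrode, chopped into 0.5-mm cubes. 100-mg aliquots in Tyrode were preincubated 5 min at 37 °C, then compound or Tyrode and ovalbumin (5 mg in 0.1 mL) were added. Incubation was 15 min at 37 °C with rocking, and supernatant was bioassayed. Unchallenged control gave spontaneous release. Values are % inhibition, mean of ≥4 samples; Student's t-test.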

The species named for assay [2] is Cavia porcellus. Put plainly: Inhibition of histamine release from sensitized guinea pig chopped lung upon antigen challenge at 10 ug/mL. The class given is functional. Put shortly:
as §1

Structures are written as SMILES.

In the case of `CCCc1cccc(C(=O)c2ccc(Cl)cc2)c1O`, in assay [1], the Inhibition amounted to 0%.
On the same count and under the same terms, next, `CCc1ccc(C(=O)c2ccc(Cl)cc2)c(O)c1`: 8%.
For the molecule `CCc1ccc(O)c(C(=O)c2ccccn2)c1`, the Inhibition came to 5% in assay [2] and 30% in assay [1].
As for `CCc1ccc(S(C)(=O)=O)c(C(=O)c2ccc(F)cc2)c1`, in assay [1], the Inhibition is reported as 27%.
For `CCc1ccc(/C(=N/O)c2ccc(Cl)cc2)c(O)c1`, in assay [1], the Inhibition is reported as 0%.
As to `CCc1cccc(C(=O)c2ccc(Cl)cc2)c1O`, in assay [1], the Inhibition stood at 2%.
With `CCc1ccc(C(=O)c2cccc(F)c2)c(O)c1`, the Inhibition in assay [1] was 26%.
On the same count and under the same terms, the value for `O=C(c1ccccc1)c1ccccc1O` was 0%.
Take `CCc1cc(CC)c(O)c(C(=O)c2ccc(Cl)cc2)c1`: the Inhibition is reported as 9% in assay [2] and 38% in assay [1].
Take `CCc1ccc(OC)c(C(=O)c2ccccn2)c1`: the Inhibition in assay [1] was 0%.
For the molecule `CCc1ccc(SC)c(C(=O)c2ccccc2)c1`, the figures for the Inhibition in assay [2] and in assay [1] were 19% and 52%, respectively.
Turning to `CCc1ccc(OC)c(C(O)c2ccc(C)cc2)c1` (stereo not drawn), the Inhibition in assay [1] turned out to be 28%.
Still for that read-out and setting: next, `CCc1ccc(C(=O)O)c(C(=O)c2ccc(Cl)cc2)c1`: 20%.
Consider `C=C(c1ccc(F)cc1)c1ccc(CC)cc1O`, for which the Inhibition in assay [2] is reported as 0%; in assay [1] it was 32%.
As for `CCc1ccc(OC(C)=O)c(C(=O)c2ccc(C)cc2)c1`, the Inhibition was 9% in assay [2] and 49% in assay [1].
`CCc1ccc(O)c([S+]([O-])c2ccccc2)c1` (stereo not drawn): the Inhibition in assay [2] and in assay [1] was 36% each time.
With `CCc1ccc(SC)c(C(O)c2ccc(Cl)cc2)c1` (stereo not drawn), the Inhibition in assay [1] was determined as 11%.
As to `CCc1ccc(S(C)(=O)=O)c(C(=O)c2ccccc2)c1`, the Inhibition in assay [2] was 13%; in assay [1] it was 35%.
Take `CCc1ccc(O)c(Sc2ccc(Cl)cc2)c1`: the Inhibition in assay [2] and in assay [1] was 31% in each case.
Turning to `Cc1ccc(C(=O)c2ccc(F)cc2)c(O)c1`, the Inhibition in assay [1] is listed as 10%.
As for `Cc1ccc(O)c(C(=O)c2ccc(Cl)cc2)c1`, the Inhibition is on record as 0% in assay [2] and 46% in assay [1].
As to `CCc1ccc(O)c(C(=O)c2ccc(C)cc2)c1`, the Inhibition in assay [2] is recorded as 53%; in assay [1], 76%.
Consider `CCc1ccc(O)c(C(=O)c2ccc(Cl)s2)c1`, for which the Inhibition in assay [1] came to 21%.
Consider `CCc1ccc(O)c(C(=O)c2ccc([N+](=O)[O-])cc2)c1`, for which the Inhibition in assay [1] is listed as 5%.
On to `CCc1ccc(S(C)(=O)=O)c(C(=O)c2ccc(Cl)cc2)c1`, for which the Inhibition in assay [1] stood at 17%.
As for `CCc1ccc(SC)c(C(=O)c2ccc(C)cc2)c1`, the Inhibition in assay [2] was 0%; in assay [1], 32%.
For the molecule `CCc1ccc(OC(=O)c2ccccc2)c(C(=O)c2ccc(Cl)cc2)c1`, the Inhibition in assay [2] amounted to 32%; in assay [1] it was 71%.
For the molecule `CCc1ccc(OC)c(C(OC)c2ccc(Cl)cc2)c1` (stereo not drawn), the Inhibition in assay [2] is given as 22%; in assay [1], 32%.
For `CCc1ccc(O)c(C(=O)c2ccc(Cl)cc2Cl)c1`, the Inhibition in assay [1] is 0%.
Consider `CCc1ccc(Cc2ccc(F)cc2)c(O)c1`, for which the Inhibition stood at 33% in assay [2] and 34% in assay [1].
As for `CCCc1ccc(O)c(/C(=N/O)c2ccc(Cl)cc2)c1`, in assay [1], the Inhibition was determined as 8%.
As to `Cc1ccc(O)c(/C(=N/O)c2ccc(Cl)cc2)c1`, the values for the Inhibition in assay [2] and in assay [1] were 59% and 40%, respectively.
Turning to `Cc1cccc(/C(=N/O)c2ccc(Cl)cc2)c1O`, the Inhibition in assay [2] and in assay [1] was 52% in each case.
In the case of `CCc1ccc(O)c(Cc2ccc(C)cc2)c1`, the Inhibition in assay [1] was found to be 0%.
Regarding `CCc1ccc(O)c(C(=O)c2ccc3ccccc3c2)c1`, the Inhibition in assay [1] is on record as 2%.
Regarding `CCc1ccc(OC(C)=O)c(C(=O)c2ccc(Cl)cc2)c1`, in assay [1], the Inhibition was 28%.
For the molecule `CCc1ccc(O)c(C(=O)c2ccc(Br)cc2)c1`, in assay [1], the Inhibition is recorded as 10%.
On the same count and under the same terms, the value for `CCc1ccc(O)c(C(=O)c2cccc(Cl)c2)c1` was 0%.
With `CCc1ccc(O)c(C(=O)c2ccc(Cl)c(Cl)c2)c1`, the Inhibition in assay [1] was 0%.
Regarding `CCc1ccc(S(C)(=O)=O)c(C(=O)c2ccc(C)cc2)c1`, the Inhibition in assay [1] is recorded as 11%.
Same read-out and setting: the value for `CCc1ccc(C(=O)c2ccc(F)cc2)c(OC(C)=O)c1` was 9%.
As for `CCc1ccc(SC)c(C(=O)c2ccc(F)cc2)c1`, the Inhibition in assay [2] came out at 14%; in assay [1], 31%.
`CCc1ccc(O)c(C(=O)c2ccc(F)cc2)c1`: the Inhibition in assay [1] turned out to be 1%.
Regarding `CCc1ccc(O)c(C(O)c2ccccc2)c1` (stereo not drawn), the results for the Inhibition in assay [2] and in assay [1] were 7% and 37%, respectively.
As to `CCc1ccc(O)c(C(=O)c2cccc(C#N)c2)c1`, in assay [1], the Inhibition was determined as 21%.
For the molecule `Cc1ccc(C(=O)c2ccc(Cl)cc2)c(O)c1`, in assay [1], the Inhibition is reported as 0%.
For the molecule `CCc1ccc(O)c(C(O)c2ccc([N+](=O)[O-])cc2)c1` (stereo not drawn), the Inhibition turned out to be 0% in assay [2] and 33% in assay [1].
Take `CCc1ccc(O)c(Sc2ccccc2)c1`: in assay [1], the Inhibition is recorded as 0%.
For the molecule `CC(=O)c1ccc(O)c(C(=O)c2ccc(Cl)cc2)c1`, the figures for the Inhibition in assay [2] and in assay [1] were 61% and 49%, respectively.
With `Cc1ccc(O)c(C(=O)c2ccccc2)c1`, the figures for the Inhibition in assay [2] and in assay [1] were 78% and 39%, respectively.
Take `CCc1cccc(/C(=N/O)c2ccccc2)c1O`: the Inhibition in assay [1] is 13%.
Same read-out and setting: next, `C=C(c1ccc(Cl)cc1)c1cc(CC)ccc1O`: 3%; `Cc1cccc(C(=O)c2ccccc2)c1O`: 0%.
Turning to `CCc1ccc(O)c(C(=O)c2ccc(C)s2)c1`, in assay [1], the Inhibition came out at 28%.
`CCc1ccc(/C(=N/O)c2ccc(F)cc2)c(O)c1`: the figures for the Inhibition in assay [2] and in assay [1] were 46% and 33%, respectively.
Take `CCc1ccc(OC)c(C(=O)c2cc[n+]([O-])cc2)c1`: the Inhibition in assay [1] is 0%.
On the same count and under the same terms, next, `CCCCc1ccc(O)c(C(=O)c2ccc(Cl)cc2)c1`: 0%.
With `CCc1ccc(O)c(C(=O)c2cccc3ccccc23)c1`, the Inhibition in assay [1] came to 0%.
As to `CCc1ccc(O)c(C(O)c2ccc(Cl)cc2)c1` (stereo not drawn), in assay [1], the Inhibition is reported as 5%.
Still for that read-out and setting: next, `CCc1ccc(O)c(/C(=N/O)c2ccc(Cl)cc2Cl)c1`: 0%.
Regarding `Cc1ccc(/C(=N/O)c2ccc(Cl)cc2)c(O)c1`, the Inhibition in assay [1] stood at 0%.
In the case of `CCc1ccc(O)c(C(=O)c2ccccc2Cl)c1`, the Inhibition in assay [1] came to 14%.
The same measure, in the same setting: the value for `C=C(c1ccccc1)c1cc(CC)ccc1O` was 24%; that for `CCCc1ccc(O)c(C(=O)c2ccc(Cl)cc2)c1` was 0%.
`O=C(c1ccc(Cl)cc1)c1ccccc1O`: the Inhibition in assay [1] came to 0%.
With `CCc1ccc(O)c(/C(=N/O)c2ccc(Cl)c(Cl)c2)c1`, the Inhibition in assay [1] was determined as 2%.
`CCCc1cccc(C(=O)c2ccccc2)c1O`: the Inhibition in assay [1] was found to be 0%.
On the same count and under the same terms, next, `CCc1cc([S+]([O-])c2ccc(C)cc2)c(O)cc1Cl` (stereo not drawn): 5%.
Turning to `CCc1ccc(OC)c(C(=O)c2ccncc2)c1`, the Inhibition in assay [1] worked out at 0%.
In the case of `CCc1ccc(O)c(C(=O)c2cccnc2)c1`, in assay [1], the Inhibition is reported as 27%.
For the molecule `CCc1ccc(O)c(C(=O)c2ccncc2)c1`, the Inhibition in assay [1] amounted to 0%.
